Values after ≈ are worked out from the molar mass of the structure shown. Active and inactive are the calls of the source. The calls are words filed in the database; no cut-off is given here.
Tests used:
[1] = target: T1, Lysophosphatidic acid receptor 1 (Homo sapiens, UniProt Q92633); assay: Antagonist activity at human LPA1 receptor expressed in CHO cells assessed as reduction in LPA-induced intracellular Ca2+ concentration pretreated with compound followed by LPA addition by fluorescence assay; format: functional, cell-based
Outline: (§1)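 IC50s came from nonlinear regression of 5-point concentration–response curves, reported with 95% confidence intervals.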

Rattus norvegicus [2] = assay: Inhibition of LPA-induced increase of intraurethral pressure in anesthetized rat at 10 mg/kg, id administered at 0 mins followed by LPA challenge at 0, 5, 15, 30 and 60 mins; format: functional; conditions: Urethra
Outline: (§2)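 Anesthetized rats received compound in 0.5% methylcellulose intraduodenally at 0 min. LPA (300 μg/kg) was given i.v. before dosing and at 5, 15, 30 and 60 min. The read-out is the maximal inhibition rate of the LPA-evoked intraurethral pressure rise.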

[3] = Half life in rat at 3 mg/kg, iv; format: ADME, organism-based; conditions: in vivo
Rattus norvegicus [4] = assay: Inhibition of LPA-induced increase of intraurethral pressure in po dosed rat administered 60 mins prior to LPA addition; format: functional; conditions: Urethra
Outline: (§3)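 Conscious rats were dosed orally. After 60 min, LPA (300 μg/kg) was injected i.v. and intraurethral pressure was recorded under short-term anesthesia. ID50 was taken from the dose–response.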

[5] = target: Lysophosphatidic acid receptor 2 (Homo sapiens, UniProt Q9HBW0); assay: Inhibition of LPA2 (unknown origin); outline: as §1
Rattus norvegicus [6] = assay: Inhibition of LPA-induced increase of intraurethral pressure in rat at 30 mg/kg, po administered 60 mins prior to LPA addition; format: functional, organism-based; conditions: Urethra; outline: as §3
[7] = Half life in human liver microsomes at 0.5 mg/ml; format: ADME
Outline: (§4)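 Liver microsomes were used at 0.5 mg/mL with NADPH. Half-life is reported in min.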

[8] = target: T2, Lysophosphatidic acid receptor 3 (Homo sapiens, UniProt Q9UBY5); assay: Inhibition of LPA3 (unknown origin); outline: as §1
T2 sequence (Q9UBY5 whole entry): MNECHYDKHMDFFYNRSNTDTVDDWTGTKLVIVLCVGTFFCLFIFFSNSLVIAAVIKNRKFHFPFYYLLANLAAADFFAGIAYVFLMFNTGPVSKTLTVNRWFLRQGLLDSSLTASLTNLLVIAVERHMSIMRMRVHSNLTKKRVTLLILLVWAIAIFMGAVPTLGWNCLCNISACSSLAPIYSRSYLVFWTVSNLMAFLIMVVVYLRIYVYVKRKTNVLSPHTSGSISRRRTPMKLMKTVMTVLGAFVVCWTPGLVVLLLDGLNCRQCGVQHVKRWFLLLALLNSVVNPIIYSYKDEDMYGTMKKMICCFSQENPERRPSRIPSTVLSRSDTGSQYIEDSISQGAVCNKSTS

Rattus norvegicus [9] = assay: Inhibition of LPA-induced increase of intraurethral pressure in rat at 10 mg/kg, po administered 60 mins prior to LPA addition; format: functional, organism-based; conditions: Urethra; outline: as §3
Rattus norvegicus [10] = assay: Inhibition of LPA-induced increase of intraurethral pressure in anesthetized rat at 3 mg/kg, id administered at 0 mins followed by LPA challenge at 0, 5, 15, 30 and 60 mins; format: functional; conditions: Urethra; outline: as §2
Rattus norvegicus [11] = assay: In vivo antagonist activity at LPA1 receptor in conscious rat assessed as decrease in intraurethral pressure at 30 mg/kg, po; format: functional, organism-based
Outline: (§5)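 Conscious rats were dosed orally at 0 min with no LPA stimulation. Intraurethral pressure and mean blood pressure were recorded continuously for 60 min and averaged over 10-min intervals. Comparison was against vehicle.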

[12] = Total clearance in rat at 3 mg/kg, iv; format: ADME, organism-based; conditions: in vivo
Rattus norvegicus [13] = assay: Reduction in intraurethral pressure in conscious rat at 1 mg/kg, po measured after 60 mins; format: functional, organism-based; conditions: 30 mg/kg, in the assay text read “30 mg/kg” for “1 mg/kg”; outline: as §5
Rattus norvegicus [14] = assay: Toxicity in conscious rat assessed as reduction in mean blood pressure at 30 mg/kg, po; format: organism-based; conditions: in vivo; outline: as §5
[15] = Apparent permeability in human Caco2 cells; format: ADME, cell-based; conditions: Caco-2
[16] = Solubility of the compound in buffer at pH 6.8; format: physicochemical
[17] = Half life in rat liver microsomes at 0.5 mg/ml; format: ADME; outline: as §4
Rattus norvegicus [18] = assay: Toxicity in conscious rat assessed as reduction in mean blood pressure at 1 mg/kg, po measured after 60 mins; format: organism-based; conditions: in vivo, 1 h; outline: as §5
[19] = target: T1, Lysophosphatidic acid receptor 1; assay: Antagonist activity at human LPA1 receptor expressed in CHO cells assessed as reduction in LPA-induced intracellular Ca2+ concentration at 1 uM pretreated with compound followed by LPA addition by fluorescence assay; format: functional, cell-based

T1 sequence (Q92633 whole entry): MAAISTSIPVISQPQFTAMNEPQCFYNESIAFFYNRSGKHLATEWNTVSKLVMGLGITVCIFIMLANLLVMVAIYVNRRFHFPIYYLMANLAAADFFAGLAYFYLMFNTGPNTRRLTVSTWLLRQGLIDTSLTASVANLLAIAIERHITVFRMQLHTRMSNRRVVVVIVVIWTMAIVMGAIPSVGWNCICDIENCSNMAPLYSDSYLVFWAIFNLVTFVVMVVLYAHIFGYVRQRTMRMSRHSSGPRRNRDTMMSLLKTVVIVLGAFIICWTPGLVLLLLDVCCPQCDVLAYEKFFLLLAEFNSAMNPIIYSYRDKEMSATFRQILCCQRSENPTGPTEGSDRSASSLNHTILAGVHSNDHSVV
Sequence of Lysophosphatidic acid receptor 2 (Q9HBW0 whole entry): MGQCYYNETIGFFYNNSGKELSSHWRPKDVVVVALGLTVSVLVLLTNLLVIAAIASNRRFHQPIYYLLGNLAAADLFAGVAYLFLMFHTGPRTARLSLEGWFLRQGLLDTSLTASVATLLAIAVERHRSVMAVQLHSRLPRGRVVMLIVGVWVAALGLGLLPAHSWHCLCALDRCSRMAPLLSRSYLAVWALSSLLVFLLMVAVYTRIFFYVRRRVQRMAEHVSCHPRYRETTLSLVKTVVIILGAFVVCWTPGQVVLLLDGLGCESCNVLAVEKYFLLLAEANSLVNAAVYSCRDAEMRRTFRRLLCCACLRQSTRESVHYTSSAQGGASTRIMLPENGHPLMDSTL

COc1cc(C(=O)N(CCCc2ccccc2)Cc2ccc(-c3ccccc3C(=O)O)cc2)cc(OC)c1OC
IC50 [1]: 390 nM

COc1cc(C(=O)N(C/C=C/c2ccccc2)Cc2ccc(CC(=O)O)cc2)cc(OC)c1C
IC50 [1]: > 1000 nM

COc1cccc(C(=O)N(CCCc2ccccc2)Cc2ccc(-c3ccccc3C(=O)O)cc2)c1
IC50 [1]: 1300 nM

COc1cc(C(=O)N(CCCc2ccccc2)Cc2ccc(Oc3c(C)cccc3C(=O)O)cc2)cc(OC)c1C
IC50 [1]: 140 nM

COc1cc(C(=O)N(CCCc2ccccc2)Cc2ccc(CC(=O)O)cc2)cc(OC)c1C
inhibition in vivo at 10 mg/kg (Rattus norvegicus [2]): 88% | half-life [3]: 18 min | inhibition (Rattus norvegicus [4]): Dose-dependent effect | ED50 (Rattus norvegicus [4]; read-out: ID50 (the source's name)): 11.6 mg/kg | IC50 [1]: 160 nM | IC50 [5]: 8600 nM | inhibition (Rattus norvegicus [6]): Active | half-life [7]: 28 min | IC50 [8]: > 10000 nM | inhibition (Rattus norvegicus [9]): Active | inhibition in vivo at 3 mg/kg (Rattus norvegicus [10]): 62% | inhibition (Rattus norvegicus [11]): Active | clearance [12]: 15.9 mL/min/kg | Activity (Rattus norvegicus [13]): Active | Activity (Rattus norvegicus [14]): Non-Toxic | Papp [15]: 15.9 ×10⁻⁶ cm/s | solubility [16]: 73 µM (≈ 33.7 µg/mL) | half-life [17]: 29 min

COc1cc(C(=O)N(CCCOc2cccc(C(=O)O)c2)CCCc2ccccc2)cc(OC)c1C
IC50 [1]: 680 nM

COc1cc(C(=O)N(CCCc2ccccc2)Cc2ccc(Oc3ccc(C)cc3C(=O)O)cc2)cc(OC)c1C
IC50 [1]: 42 nM

COc1cc(C(=O)N(CCCc2cccc(F)c2)Cc2ccc(CC(=O)O)cc2)cc(OC)c1C
IC50 [1]: 190 nM

COc1cc(C(=O)N(CCCc2ccccc2)Cc2ccc(Oc3ccc(Cl)cc3C(=O)O)cc2)cc(OC)c1C
inhibition in vivo at 10 mg/kg (Rattus norvegicus [2]): 53% | IC50 [1]: 3.5 nM | IC50 [5]: 790 nM | half-life [7]: < 15 min | IC50 [8]: > 10000 nM | solubility [16]: 69 µM (≈ 39.6 µg/mL) | half-life [17]: < 15 min

COc1cc(C(=O)N(CCCc2ccccc2F)Cc2ccc(CC(=O)O)cc2)cc(OC)c1C
IC50 [1]: 220 nM

COc1cc(C(=O)N(CCCc2ccccc2)Cc2ccc(Oc3cc(C)ccc3C(=O)O)cc2)cc(OC)c1C
IC50 [1]: 15 nM

COc1ccccc1C(=O)N(CCCc1ccccc1)Cc1ccc(-c2ccccc2C(=O)O)cc1
IC50 [1]: 3300 nM

COc1cc(C(=O)N(CCCCc2ccccc2)Cc2ccc(OCC(=O)O)cc2)cc(OC)c1C
IC50 [1]: 6600 nM

COc1cc(C(=O)N(CCCc2ccccc2)Cc2ccc(Oc3ccccc3C(=O)O)cc2)cc(OC)c1OC
IC50 [1]: 130 nM

Cc1cccc(C(=O)N(CCCc2ccccc2)Cc2ccc(-c3ccccc3C(=O)O)cc2)c1
IC50 [1]: 1700 nM

COc1cc(C(=O)N(CCCc2ccccc2)Cc2ccc(Oc3ccccc3C(=O)O)cc2)cc(OC)c1C
IC50 [1]: 71 nM

CCOc1ccccc1OCCN[C@H](C)Cc1ccc(OC)c(S(N)(=O)=O)c1 [TAMSULOSIN]
Activity (Rattus norvegicus [18]): Toxic | Activity (Rattus norvegicus [13]): Active

COc1cc(OC)cc(C(=O)N(CCCc2ccccc2)Cc2ccc(-c3ccccc3C(=O)O)cc2)c1
IC50 [1]: 260 nM

COc1cc(C(=O)N(CCCc2ccccc2)Cc2ccc(OCC(=O)O)cc2)cc(OC)c1C
inhibition in vivo at 10 mg/kg (Rattus norvegicus [2]): 44% | IC50 [1]: 100 nM | IC50 [5]: 23000 nM | half-life [7]: 22 min | IC50 [8]: > 10000 nM | Papp [15]: 3.2 ×10⁻⁶ cm/s | solubility [16]: 84 µM (≈ 40.1 µg/mL) | half-life [17]: 24 min

O=C(O)c1ccccc1-c1ccc(CN(CCCc2ccccc2)C(=O)c2cccc(F)c2)cc1
IC50 [1]: 5500 nM

COc1ccc(C(=O)N(CCCc2ccccc2)Cc2ccc(-c3ccccc3C(=O)O)cc2)cc1OC
IC50 [1]: 3700 nM

COc1ccc(C(=O)N(CCCc2ccccc2)Cc2ccc(-c3ccccc3C(=O)O)cc2)cc1
IC50 [1]: 4400 nM

COc1cc(C(=O)N(CCCc2ccc(F)cc2)Cc2ccc(CC(=O)O)cc2)cc(OC)c1C
IC50 [1]: > 1000 nM

COc1cc(OC)cc(C(=O)N(CCCc2ccccc2)Cc2ccc(Oc3cccc(C(=O)O)c3)cc2)c1
IC50 [1]: 140 nM

COc1cc(OC)cc(C(=O)N(CCCc2ccccc2)Cc2ccc(-c3ccccc3CC(=O)O)cc2)c1
IC50 [1]: 210 nM

COc1cc(OC)cc(C(=O)N(CCCc2ccccc2)Cc2ccc(Oc3ccc(C(=O)O)cc3)cc2)c1
inhibition [19]: 44%

COc1cc(C(=O)N(CCc2ccccc2)Cc2ccc(OCC(=O)O)cc2)cc(OC)c1C
IC50 [1]: > 10000 nM

COc1cc(OC)cc(C(=O)N(CCCc2ccccc2)Cc2ccc(Oc3ccccc3C(=O)O)cc2)c1
IC50 [1]: 89 nM

COc1cc(C(=O)N(CCCc2ccccc2)Cc2ccc(Oc3cccc(C)c3C(=O)O)cc2)cc(OC)c1C
IC50 [1]: 100 nM

COc1cc(C(=O)N(CCCc2ccccc2)Cc2ccc(Oc3cc(Cl)ccc3C(=O)O)cc2)cc(OC)c1C
IC50 [1]: 5.9 nM

COc1cc(OC)cc(C(=O)N(CCCc2ccccc2)Cc2ccc(-c3ccccc3CCC(=O)O)cc2)c1
IC50 [1]: 230 nM

Cc1cc(C)cc(C(=O)N(CCCc2ccccc2)Cc2ccc(-c3ccccc3C(=O)O)cc2)c1
IC50 [1]: 260 nM

O=C(O)c1ccccc1-c1ccc(CN(CCCc2ccccc2)C(=O)c2ccccc2)cc1
IC50 [1]: 12100 nM

COc1cc(C(=O)N(CCCc2ccccc2)Cc2ccc(C(=O)O)cc2)cc(OC)c1C
IC50 [1]: > 1000 nM
